Laboratory results as given in ChEMBL document CHEMBL3244367, “Synthesis and determination of antiviral activity of the 2'(3')-O-methyl derivatives of ribavirin (1-beta-D-ribofuranosyl-1,2,4-triazole-3-carboxamide)” (1977).
≈ marks a conversion by molar mass, not a printed value. Calls of active or inactive are those of the source. The rule behind the calls is not given here.

Columns and labels:
[1] = test system: Vesicular stomatitis virus; assay: Antiviral activity against Vesicular stomatitis virus infected in primary rabbit kidney cells assessed as inhibition of virus-induced cytopathogenicity treated immediately after virus adsorption measured 2 days after virus infection; type: functional; conditions: 48 h
[2] = test system: Human alphaherpesvirus 1; assay: Antiviral activity against Herpes simplex virus 1 infected in primary rabbit kidney cells assessed as inhibition of virus-induced cytopathogenicity treated immediately after virus adsorption measured 3 days after virus infection; type: functional; conditions: Human alphaherpesvirus 1, 72 h
In short: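 Compound added right after virus adsorption; 100 CCID50 virus per culture. Cytopathogenicity was scored once complete in untreated infected controls. The value is the concentration giving 50% inhibition of viral cytopathogenicity.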

[3] = test system: Poliovirus 1; assay: Antiviral activity against Poliovirus type 1 infected in human HeLa cells assessed as inhibition of virus-induced cytopathogenicity treated immediately after virus adsorption measured 2 days after virus infection; type: functional; conditions: Enterovirus C, 48 h
[4] = test system: Coxsackievirus B4; assay: Antiviral activity against Coxsackievirus B4 infected in human HeLa cells assessed as inhibition of virus-induced cytopathogenicity treated immediately after virus adsorption measured 2 days after virus infection; type: functional; conditions: Enterovirus B, 48 h
[5] = Inhibition of DNA synthesis in primary rabbit kidney cells assessed as inhibition of [3H]thymidine incorporation into DNA; type: functional; conditions: Oryctolagus cuniculus, read-out: ID50 (the source's name)
In short: (§1)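 Host-cell DNA synthesis in primary rabbit kidney cells, measured as [methyl-3H]thymidine incorporation into DNA. ID50 is the dose inhibiting thymidine incorporation by 50%. The highest concentration tested was 100 μg/mL.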

[6] = test system: kidney; assay: Inhibition of DNA synthesis in primary rabbit kidney cells assessed as inhibition of [3H]thymidine incorporation into DNA at 100 ug/mL; type: functional, cell-based; conditions: Oryctolagus cuniculus; in short: as §1

Compound	MIC50 [1] [µg/mL]	MIC50 [2] [µg/mL]	MIC50 [3] [µg/mL]	MIC50 [4] [µg/mL]	IC50 [5] [µg/mL]	inhibition [6]
NC(=O)c1ncn([C@@H]2O[C@H](CO)[C@@H](O)[C@H]2O)n1 [RIBAVIRIN]	70 (≈ 287 µM)	20 (≈ 81.9 µM)	40 (≈ 164 µM)	40 (≈ 164 µM)	20 (≈ 81.9 µM)	
CO[C@H]1[C@@H](O)[C@H](n2cnc(C(N)=O)n2)O[C@@H]1CO	> 200	> 200	> 200	> 200		inactive
CO[C@@H]1[C@H](O)[C@@H](CO)O[C@H]1n1cnc(C(N)=O)n1	> 200	> 200	> 200	> 200		inactive
